The sample as a whole holds a higher share of hits than the screen did.
E-selectin induc = E-selectin induction in HUVECs, primary screen, imaging, HUVEC, immunofluorescence imaging, single point | activation, % at 7.58 µM | normalized: neutral wells 0, TNF-alpha wells 100 | actives 0.37% (n = 260,000);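 active = mean E-selectin-positive cell signal at least 10% of the positive control, reached in at least 60% of replicates, without over 20% cell loss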
Target sequence (P16581 whole entry, looked up): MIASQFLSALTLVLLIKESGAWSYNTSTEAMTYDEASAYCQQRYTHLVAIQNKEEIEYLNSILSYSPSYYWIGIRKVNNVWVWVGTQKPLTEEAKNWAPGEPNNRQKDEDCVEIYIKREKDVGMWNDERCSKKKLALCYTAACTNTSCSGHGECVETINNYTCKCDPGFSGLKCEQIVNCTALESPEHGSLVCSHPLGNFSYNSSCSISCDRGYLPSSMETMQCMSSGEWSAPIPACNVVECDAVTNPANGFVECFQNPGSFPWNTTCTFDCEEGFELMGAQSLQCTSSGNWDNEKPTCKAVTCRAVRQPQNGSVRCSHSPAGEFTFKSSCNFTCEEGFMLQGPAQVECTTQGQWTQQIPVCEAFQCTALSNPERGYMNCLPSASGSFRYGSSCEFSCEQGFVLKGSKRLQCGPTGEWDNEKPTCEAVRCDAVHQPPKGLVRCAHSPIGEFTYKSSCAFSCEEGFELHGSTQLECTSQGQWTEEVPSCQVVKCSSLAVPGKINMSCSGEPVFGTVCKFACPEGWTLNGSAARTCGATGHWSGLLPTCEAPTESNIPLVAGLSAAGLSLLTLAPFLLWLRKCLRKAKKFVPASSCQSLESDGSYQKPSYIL
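Test system: HUVEC; input: 3,000 HUVEC/well; measured by: immunofluorescence imaging; read-out: % PE-positive cells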
Hits are given with their value; 0 = inactive.

SMILES	E-selectin induc
C[C@H](CO)N1C[C@H](C)[C@H](CN(C)C(=O)NC2CCCCC2)Oc2c(NC(=O)Nc3ccc(F)cc3)cccc2C1=O	0
C[C@H](CO)N1C[C@H](C)[C@H](CN(C)CC2CC2)Oc2cc(C#Cc3ccccc3)ccc2S1(=O)=O	0
COc1ccc(-c2ccc3c(c2)[C@H]2[C@H](CCN2S(=O)(=O)c2ccccc2C)[C@H](CO)N3)cc1	0
Cc1noc(C)c1NC(=O)N(C)C[C@@H]1Oc2ccc(NC(=O)c3ccncc3)cc2C(=O)N([C@@H](C)CO)C[C@H]1C	0
CCN1[C@@H]2c3ccc(C4=CCCCC4)c(=O)n3C[C@@H]2[C@@H](CO)[C@@H]1C(=O)NCc1cccc(OC)c1	0
CCC(=O)N(C)C[C@@H]1Oc2cc(C3=CCCC3)ccc2S(=O)(=O)N([C@H](C)CO)C[C@H]1C	0
Cc1noc(C)c1NC(=O)N(C)C[C@@H]1Oc2c(NS(=O)(=O)c3cccs3)cccc2C(=O)N([C@@H](C)CO)C[C@@H]1C	0
Cc1noc(C)c1NC(=O)N(C)C[C@H]1Oc2ccc(NC(=O)Cn3cnnn3)cc2C(=O)N([C@H](C)CO)C[C@H]1C	0
C[C@H](CO)N1C[C@H](C)[C@H](CN(C)CC2CCCCC2)Oc2c(NC(=O)Nc3ccc(F)cc3)cccc2C1=O	0
CCCC(=O)Nc1ccc2c(c1)C(=O)N(C)C[C@H](OC)[C@H](C)CN(S(=O)(=O)c1cn(C)cn1)[C@@H](C)CO2	0
COc1ccc(C#Cc2ccc3c(c2)O[C@@H](CN(C)C(=O)Nc2cccc(OC)c2)[C@H](C)CN([C@@H](C)CO)S3(=O)=O)cc1	35.2
O=C(Nc1cccc(Cl)c1)N1C[C@H]2[C@@H](c3ccccc31)[C@H](CO)N2Cc1ccccc1Cl	0
CC(C)C(=O)Nc1ccc2c(c1)C(=O)N(C)[C@H]1CC[C@H](CC(=O)NC3CCCC3)O[C@H]1CO2	0
Cc1ccc(S(=O)(=O)N(C)C[C@@H]2Oc3ccc(NC(=O)CCCN(C)C)cc3C(=O)N([C@H](C)CO)C[C@@H]2C)cc1	0
CCCC#Cc1ccc2c(c1)O[C@@H](CN(C)C(=O)c1ccccc1)[C@@H](C)CN([C@H](C)CO)S2(=O)=O	96.2
O=C(O)CN1C(=O)/C(=C\c2cc(Br)ccc2OCc2ccc(F)cc2)SC1=S	0
CC(C)CC#Cc1ccc2c(c1)O[C@@H](CN(C)Cc1ccncc1)[C@@H](C)CN([C@@H](C)CO)S2(=O)=O	0
CC(C)C#Cc1ccc2c(c1)O[C@@H](CN(C)C(=O)c1cccnc1)[C@H](C)CN([C@@H](C)CO)S2(=O)=O	0
COc1cccc(-c2cn(CC[C@H]3CC[C@@H](NC(C)=O)[C@@H](CO)O3)nn2)c1	0
C[C@@H]1CN([C@@H](C)CO)C(=O)c2ccccc2-c2ccccc2CO[C@@H]1CN(C)S(=O)(=O)c1ccccc1F	0
C[C@@H]1CN([C@@H](C)CO)C(=O)c2cccc(NC(=O)Nc3ccccc3)c2O[C@@H]1CN(C)S(=O)(=O)c1ccccc1	0
C[C@@H]1CN([C@@H](C)CO)C(=O)Cc2cc(NS(=O)(=O)c3ccccc3)ccc2O[C@H]1CN(C)Cc1ccc(C(=O)O)cc1	0
Cc1ccc(S(=O)(=O)N(C)C[C@H]2Oc3ccc(NC(=O)CCCN(C)C)cc3C(=O)N([C@H](C)CO)C[C@H]2C)cc1	281.9
CCN(CC)c1ccc2nc3ccc(N)cc3[n+](-c3ccccc3)c2c1	91.8
Cc1ccccc1-c1ccc([C@H]2[C@H]3CN(S(=O)(=O)c4cn(C)cn4)CCCCN3[C@H]2CO)cc1	0
SMILES	E-selectin induc
C[C@@H]1CN([C@H](C)CO)C(=O)c2cc(NS(=O)(=O)c3cn(C)cn3)ccc2O[C@H]1CN(C)C(=O)Nc1ccc2c(c1)OCO2	255
O=C(C[C@@H]1C=C[C@H](NC(=O)c2ccccc2)[C@H](CO)O1)NCCc1ccncc1	0
O=C(C[C@H]1CC[C@H]2[C@@H](COC[C@@H](O)CN2C(=O)c2ccc(F)cc2)O1)Nc1ccc(-c2ccccc2)cc1	0
C[C@H](CO)N1C[C@H](C)[C@H](CN(C)Cc2ccc(Cl)c(Cl)c2)Oc2ccc(NC(=O)CCCCCC(=O)Nc3ccccc3N)cc2C1=O	0
O=S(=O)(NCC[C@@H]1CC[C@H](NS(=O)(=O)c2cccc(Cl)c2)[C@H](CO)O1)c1cccc(F)c1	0
CS(=O)(=O)Nc1ccc2c(c1)[C@@H]1C[C@@H](CC(=O)N3CCc4ccccc4C3)O[C@H](CO)[C@@H]1O2	0
COc1ccc(S(=O)(=O)Nc2cccc3c2O[C@H](CN(C)C(=O)Nc2cccc4ccccc24)[C@@H](C)CN([C@H](C)CO)C3=O)cc1	28
CC(C(=O)c1ccccc1)C(O)c1ccccn1 (configuration not stated)	0
C[C@@H]1CN([C@H](C)CO)C(=O)c2cc(C3=CCCCC3)cnc2O[C@H]1CN(C)Cc1ccccc1	0
CCNC(=O)C[C@@H]1CC[C@@H]2[C@@H](COc3ccc(NC(=O)Nc4cccc(OC)c4)cc3C(=O)N2C)O1	76
CO[C@H]1CN(C)C(=O)c2cc(NC(=O)Nc3ccccc3)ccc2OC[C@@H](C)N(C(C)=O)C[C@H]1C	0
CC(C)(C)c1cc(CCC(=O)NCc2cccnc2)cc(C(C)(C)C)c1O	0
CCCC#Cc1ccc2c(c1)O[C@H](CN(C)C(C)=O)[C@@H](C)CN([C@@H](C)CO)S2(=O)=O	0
COc1ccc(NC(=O)Nc2ccc3c(c2)[C@@H]2C[C@@H](CC(=O)N4CCc5ccccc5C4)O[C@H](CO)[C@@H]2O3)cc1	0
C[C@H](CO)N1C[C@H](C)[C@H](CN(C)Cc2ccc(Cl)c(Cl)c2)Oc2c(NC(=O)CCCCCC(=O)Nc3ccccc3N)cccc2C1=O	410
CCCc1ccc(C(=O)NNc2ccccc2F)cc1	55
C[C@@H]1CN([C@H](C)CO)C(=O)c2cccc(NC(=O)CCCCCC(=O)Nc3ccccc3N)c2O[C@@H]1CN(C)S(=O)(=O)c1cn(C)cn1	391
C[C@@H]1CN([C@@H](C)CO)C(=O)c2cc(NC(=O)CCCN(C)C)ccc2O[C@H]1CN(C)S(=O)(=O)c1ccc(F)cc1	0
O=C(C1CC1)N1CC2(C1)[C@H](c1ccccc1)[C@H](CO)N2Cc1nccs1	0
COc1ccccc1CN1C[C@@H](C)[C@H](OC)CN(C)C(=O)c2ccc(NC(=O)Nc3ccccc3OC)cc2OC[C@H]1C	0
O=C(C[C@@H]1C[C@@H]2c3cc(NC(=O)NC4CCCCC4)ccc3O[C@@H]2[C@H](CO)O1)NC1CCCCC1	0
C[C@@H]1CN([C@@H](C)CO)S(=O)(=O)c2ccc(C#Cc3ccccc3F)cc2O[C@H]1CN(C)CC1CC1	0
C[C@@H]1CN([C@@H](C)CO)C(=O)c2cccc(NC(=O)Nc3ccc(F)cc3)c2O[C@H]1CN(C)CC1CCCCC1	58
C[C@@H]1CCCCO[C@@H](CN(C)C(=O)CCCN(C)C)[C@H](C)CN([C@@H](C)CO)C(=O)c2cc(NC(=O)NC3CCCCC3)ccc2O1	0
C[C@H](CO)N1C[C@H](C)[C@H](CN(C)Cc2ccc(Oc3ccccc3)cc2)Oc2ccc(NC(=O)CCCN(C)C)cc2C1=O	0
SMILES	E-selectin induc
C[C@@H]1CN([C@@H](C)CO)C(=O)c2cccc(NC(=O)CCCCCC(=O)Nc3ccccc3N)c2O[C@@H]1CN(C)S(=O)(=O)c1cn(C)cn1	0
O=C(C[C@H]1C=C[C@@H](NC(=O)Nc2ccc(F)cc2)[C@H](CO)O1)NCc1ccccn1	0
CN(CC(=O)Nc1ccc(F)cc1)CC(=O)N1CCc2ccccc21	0
CCC(=O)N1CC2(CCN(Cc3ccc(Cl)cc3)CC2)c2c([nH]c3cc(OC)ccc23)[C@H]1CO	0
CN(C)c1ccc(/C=C/c2nc3ccccc3c(=O)n2CCO)cc1	0
COc1ccc(NC(=O)Nc2cccc3c2O[C@@H](CN(C)C(=O)NC2CCCCC2)[C@@H](C)CN([C@H](C)CO)C3=O)cc1	38
